Source: PubChem
Hits are enriched below; roughly 2.9% of the tested compounds scored in any of these assays.
CHO-K1 Ca PAM = nonselective calcium activators in parental CHO-K1 cells, primary screen, counter-screen for M1 PAM project, cell-based, Fluo-8 calcium fluorescence, full deck, 1536-well | ATP EC20; 0% at ATP EC20, 100% at ATP max | activation, % at 3 µM | 0.02% of 360,000 active;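 active means activation above the run cutoff, the mean activation of all test compounds plus 3 SD, cut at about 40% in these data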;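 further: peak over basal fluorescence ratio in a 140 s read after ATP addition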
CHO-K1 Ca ag = counter-screen for M1 agonists: effect in parental CHO-K1 cells | AID 602248, 2012 | 0.48% of 360,000 active | Fluo-8 calcium fluorescence; scaled to maximal ATP response, vehicle zero | activation, % at 3 µM; in the data active means activation above about 15%;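 further: untransfected CHO-K1 host cells lacking M1 receptor as counterscreen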
OX1R antag-1 = OX1R (HCRTR1) antagonists, primary screen, fluorescence, CHO/OX1R cells, Fluo-8 calcium, orexin A; inhibition, % at 5 µM; Orexin/Hypocretin receptor type 1 (Homo sapiens), O43613; 0.43% of 330,000 active; Fluo-8 calcium fluorescence;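 active means inhibition above its plate's threshold, mean inhibition of all tested compounds on the plate plus 3 SD, cut at about 37% in these data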;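 further: 0% = orexin A challenge wells and 100% = SB-334867-A antagonist wells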
Target sequence (O43613 whole entry, looked up): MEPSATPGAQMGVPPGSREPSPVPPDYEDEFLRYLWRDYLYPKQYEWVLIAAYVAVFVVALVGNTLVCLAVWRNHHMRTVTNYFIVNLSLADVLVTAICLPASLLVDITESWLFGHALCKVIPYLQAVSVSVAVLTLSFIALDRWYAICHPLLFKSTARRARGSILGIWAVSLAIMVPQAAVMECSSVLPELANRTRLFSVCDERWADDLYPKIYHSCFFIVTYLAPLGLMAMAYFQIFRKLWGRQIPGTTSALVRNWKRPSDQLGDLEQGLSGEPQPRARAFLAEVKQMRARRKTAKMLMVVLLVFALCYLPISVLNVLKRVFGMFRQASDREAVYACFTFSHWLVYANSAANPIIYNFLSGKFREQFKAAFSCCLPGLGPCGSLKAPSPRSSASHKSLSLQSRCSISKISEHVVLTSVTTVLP
CHO parental Ca = ATP-evoked calcium signal inhibitors, parental CHO, primary screen, counter-screen for OX1R antagonist project, cell-based, fluorescence, Fluo-8 calcium dye; parental CHO-K1, ATP-induced calcium, Fluo-8 fluorescence; inhibition, % at 5.6 µM; 0.63% of 330,000 active;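 active means inhibition above that plate's mean sample inhibition plus 3 SD, cut at about 26% in these data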;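 further: 0% = ATP-challenged DMSO wells and 100% = DMSO wells without ATP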
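Assay system: untransfected parental CHO cell line. Also added: ATP agonist challenge. Dosing: one dose, 5.6 µM nominal. Measured by: Fluo-8 fluorescence. Read-out: % inhibition. Benchmarks: ATP wells versus no-ATP DMSO wells. Repeats: no replicates.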
CHO-K1 Ca antag = counter-screen for M1 antagonists: effect in parental CHO-K1 cells | 0.6% of 360,000 active | inhibition, % at 3 µM | ATP-induced calcium, Fluo-8 fluorescence | AID 602250;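 active means inhibition above a per-plate cutoff, the plate's mean sample inhibition plus 3 SD, cut at about 24% in these data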;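 further: 0% = DMSO plus EC80 ATP and 100% = DMSO alone without ATP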
OX1R antag-2 = antagonists of human orexin 1 receptor (OX1R); OX1R-expressing cells, FRET antagonist read-out; inhibition, % at 6.6 µM; Orexin/Hypocretin receptor type 1 (Homo sapiens), O43613; 1.8% of 330,000 active; in the data active means inhibition mostly above about 38%, no sharp cut-off; inactive means mostly below about 40%;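 further: 0% = agonist challenge alone and 100% = reference antagonist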
* marks the source's active call; other numbers are inactive results; / = no result given.

SMILES | CHO-K1 Ca PAM | CHO-K1 Ca ag | OX1R antag-1 | CHO parental Ca | CHO-K1 Ca antag | OX1R antag-2
O=C(O)c1ccc2c(c1Nc1ccccc1)C(=O)c1ccccc1C2=O | 8 | 1 | -21 | -4 | -15 | 12
COc1ccc(C(CNC(=O)COc2cccc(C(F)(F)F)c2)N2CCCC2)cc1 (stereo not drawn) | -1 | 0 | -21 | -21 | -8 | 7
COc1ccccc1N(CC(=O)Nc1cc(S(=O)(=O)N(C)C)ccc1C)S(=O)(=O)c1cccs1 | 10 | 0 | 26 | -16 | -12 | 34*
COc1ccc(S(=O)(=O)N2CCN(C(=O)c3ccco3)CC2)c(C)c1C | 11 | 4 | -19 | -4 | -5 | 23
CN(C(=O)COC(=O)/C=C/c1ccc(C(F)(F)F)cc1)C1CCS(=O)(=O)C1 (stereo not drawn) | -28 | 3 | -1 | 8 | 9 | 12
Cc1nc2sc(C(c3ccccc3)N3CCN(CCO)CC3)c(O)n2n1 (stereo not drawn) | -5 | 0 | -6 | 1 | 31* | 6
O=[N+]([O-])c1ccc(S(=O)(=O)CC(CN2CCOCC2)N2CCOCC2)cc1 (stereo not drawn) | -7 | 0 | 0 | -12 | 3 | 49*
COc1ccc(Cl)cc1NC(=O)COC(=O)/C=C/c1c(C)nn(C2CCS(=O)(=O)C2)c1Cl (stereo not drawn) | 22 | 0 | 32 | 44* | -10 | 56
CNS(=O)(=O)c1cc(Nc2ncnc3sccc23)ccc1C | 15 | 5 | 19 | 4 | -5 | 63*
CN(C)CCNC(=O)Cn1ccc2cc(S(=O)(=O)N3CCCCCC3)ccc21 | 13 | 1 | -9 | -13 | -4 | 15
O=C(NC(=S)N1CCN(c2ccc([N+](=O)[O-])cc2)CC1)c1ccc(F)cc1 | -4 | 0 | -35 | -13 | 2 | 56*
CCN(CC)S(=O)(=O)c1cccc(NC(=O)CN2C(=O)c3ccc([N+](=O)[O-])cc3C2=O)c1 | 6 | 3 | -28 | -10 | 9 | 43
Cc1cc(C(=O)O)ccc1-c1ccc(/C=C2\SC(=O)N(CC(=O)Nc3ccc4c(c3)OCO4)C2=O)o1 | -7 | 6 | / | / | 27* | /
COc1ccccc1/C=C/C(=O)OCC(=O)N1CCc2ccccc21 | -9 | 0 | -4 | -36 | -1 | 32*
N#C/C(=C\c1ccc(O)cc1)c1nc2ccccc2o1 | -1 | 6 | -4 | -2 | -1 | 24
CC(C)(C)c1csc(Sc2ncccc2[N+](=O)[O-])n1 | 4 | 0 | -26 | -11 | -5 | 11
CS(=O)(=O)c1ncc(Cl)c(C(=O)Nc2ccc(N3CCOCC3)cc2)n1 | 4 | 0 | 11 | 16 | 13 | 58
CNC(=S)Nc1ccc([N+](=O)[O-])c(C)c1 | 6 | 7 | 10 | 8 | 13 | 13
CCn1c(SCC(=O)Nc2nc3ccccc3s2)nnc1-c1ccc(OC)cc1 | 10 | 0 | -2 | 39* | -3 | 34
O=S(=O)(c1ccc(Br)c2nsnc12)N1CCOCC1 | 18 | 0 | 1 | -3 | -2 | 40*
CCN(CC)c1ccc(/C=C(/C#N)c2nc3ccccc3[nH]2)c(OC(C)C)c1 | 0 | 13 | 116* | 66* | 9 | 39*
CCOC(=O)c1c(C)[nH]c2c1cc(O)c1ccccc12 | 0 | 0 | -8 | 2 | 11 | 43*
CCC(C)NS(=O)(=O)c1ccc(F)c(C(=O)Nc2c(F)cc(F)cc2Br)c1 (stereo not drawn) | 2 | 1 | -17 | -16 | -11 | 7
CC(C)CC[n+]1ccccc1/C=C/c1ccc(N(C)C)cc1 | -5 | 6 | 29 | 61* | 12 | 32
COc1cc(SC)ccc1C(=O)Nc1ccccn1 | 17 | 2 | -18 | -16 | -10 | 13
